Test results as given in ChEMBL document CHEMBL2029211, “From a marine neuropeptide to antimicrobial pseudopeptides containing aza-β(3)-amino acids: structure and activity” (J Med Chem, 2012).
In brackets after ≈: the same amount, converted by molar mass. Activity calls are given as the source filed them. The calls are words filed in the database; no cut-off is given here. Starred links: 1 amine or outer side, 2 acyl side, 3 side chain; linkers in the order of their positions; H or OH if unused. Non-standard residues stand in square brackets, D forms with d. Residues, ends and D or L forms follow the SMILES beside them. *: point of attachment. azaβ3(1Nal) = O=C(CN(Cc1cccc2ccccc12)N[*:1])[*:2]; X2 = O=C(CN(Cc1ccc2ccccc2c1)N[*:1])[*:2]; X1 = NC(=O)CN(Cc1cccc2ccccc12)N*; X3 = NC(=O)CN(Cc1ccc2ccccc2c1)N*; X4 = NCCCCN(CC(=O)[*:2])N[*:1]

Experiments:
Priestia megaterium = experiment: Antibacterial activity against Bacillus megaterium after 20 hrs by liquid growth inhibition assay; type: functional
Procedure, shortened: (§1)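 Liquid growth inhibition with peptides dissolved in distilled water, final 20–640 μg.mL-1, added to mid-log bacteria at starting D600 = 0.001. Standard strains in poor broth (1% peptone, 0.5% NaCl, pH 7.5); pathogenic strains in poor broth plus 0.3% beef extract. Incubated 20 h at 30°C; growth read as OD at 595 nm; MIC taken as lowest concentration giving 100% inhibition.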

Enterococcus faecalis = experiment: Antibacterial activity against Enterococcus faecalis after 20 hrs by liquid growth inhibition assay; type: functional
Procedure, shortened: (§2)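 Bacteria grown in brain heart infusion and challenged at mid-log phase (starting D600 = 0.001) with water-dissolved peptides at final 20–640 μg.mL-1. After 20 h at 30°C, OD at 595 nm was read. MIC is the lowest concentration giving complete (100%) growth inhibition.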

Listeria monocytogenes = experiment: Antibacterial activity against Listeria monocytogenes after 20 hrs by liquid growth inhibition assay; type: functional; procedure, shortened: as §2
Staphylococcus aureus = experiment: Antibacterial activity against Staphylococcus aureus after 20 hrs by liquid growth inhibition assay; type: functional; procedure, shortened: as §1
Escherichia coli = experiment: Antibacterial activity against Escherichia coli after 20 hrs by liquid growth inhibition assay; type: functional; procedure, shortened: as §1
Salmonella typhimurium = experiment: Antibacterial activity against Salmonella typhimurium after 20 hrs by liquid growth inhibition assay; type: functional, Salmonella enterica subsp. enterica serovar Typhimurium; procedure, shortened: as §1
Pseudomonas aeruginosa = experiment: Antibacterial activity against Pseudomonas aeruginosa after 20 hrs by liquid growth inhibition assay; type: functional; procedure, shortened: as §1
Klebsiella pneumoniae = experiment: Antibacterial activity against Klebsiella pneumoniae after 20 hrs by liquid growth inhibition assay; type: functional; procedure, shortened: as §1
Vibrio harveyi = experiment: Antibacterial activity against Vibrio harveyi after 20 hrs by liquid growth inhibition assay; type: functional
Procedure, shortened: (§3)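 Vibrios cultured in saline poor broth (1% peptone, 1.5% NaCl, pH 7.2), diluted from mid-log phase to starting D600 = 0.001, then exposed to water-dissolved peptides at final 20–640 μg.mL-1. Incubated 20 h at 18°C; OD read at 595 nm. MIC is the lowest concentration giving 100% inhibition.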

Vibrio alginolyticus = experiment: Antibacterial activity against Vibrio alginolyticus after 20 hrs by liquid growth inhibition assay; type: functional; procedure, shortened: as §3
Vibrio aestuarianus = experiment: Antibacterial activity against Vibrio aestuarianus after 20 hrs by liquid growth inhibition assay; type: functional; procedure, shortened: as §3
Vibrio splendidus = experiment: Antibacterial activity against Vibrio splendidus after 20 hrs by liquid growth inhibition assay; type: functional; procedure, shortened: as §3
[1] = (§4) Cytotoxicity against CHOK1 cells assessed as cell viability at 640 ug/ml after 36 hrs by MTT assay; type: cell-based, Cricetulus griseus, CHO-K1; conditions: chinese hamster, CHO-K1 cells; read-out: Activity
Procedure, shortened: (§5)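 CHO-K1 cells (1.34×10^4/well) in Ham F12 with L-glutamine and 10% foetal calf serum were preincubated 6 h at 37 °C, 5% CO2. Peptides in PBS were added at final 20–640 μg.mL−1 for 36 h. Viability was read by MTT reduction at 570 nm, with PBS as 100% and 1% Triton X-100 as 0% viability; triplicates.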

[2] = Toxicity in rabbit erythrocytes assessed as hemolysis up to 320 ug/ml; type: cell-based, Oryctolagus cuniculus, Erythrocyte; conditions: read-out: Activity
Procedure, shortened: (§6)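 Freshly isolated rabbit erythrocytes were incubated 1 h at 37°C with peptide in PBS at 20 to 320 μg.mL−1. Supernatant OD was read at 415 nm, with PBS as zero and 1% Triton X-100 as 100% hemolysis; triplicate for each concentration and control.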

CHO-K1 [3] = experiment: as §4; type: cell-based, Cricetulus griseus; conditions: chinese hamster, cho-k1, 36 h; procedure, shortened: as §5
[4] = Toxicity in rabbit erythrocytes assessed as hemolysis; type: cell-based, Oryctolagus cuniculus, Erythrocyte; conditions: read-out: HD50 (the source's name); procedure, shortened: as §6
[5] = Ratio of HD50 for rabbit erythrocytes to MIC for Staphylococcus aureus; type: functional
CHO-K1 [6] = experiment: Cytotoxicity against CHOK1 cells assessed as cell viability up to 40 ug/ml after 36 hrs by MTT assay; type: cell-based, Cricetulus griseus; conditions: chinese hamster, cho-k1, 36 h; procedure, shortened: as §5
[7] = Cytotoxicity against CHOK1 cells assessed as cell viability at 160 ug/ml after 36 hrs by MTT assay; type: cell-based, Cricetulus griseus; conditions: chinese hamster, CHO-K1 cells; read-out: Activity; procedure, shortened: as §5
[8] = Ratio of toxicity in CHOK1 cells to MIC for Listeria monocytogenes; type: functional, CHO-K1
[9] = Ratio of toxicity in CHOK1 cells to MIC for Salmonella typhimurium; type: functional, CHO-K1
[10] = Ratio of toxicity in CHOK1 cells to MIC for Staphylococcus aureus; type: functional, CHO-K1
[11] = Salmonella enterica subsp. enterica serovar Typhimurium

Row | Compound | MIC (Priestia megaterium) | MIC (Enterococcus faecalis) | MIC (Listeria monocytogenes) | MIC (Staphylococcus aureus) | MIC (Escherichia coli) | MIC (Salmonella typhimurium; Salmonella enterica) | MIC (Pseudomonas aeruginosa) | MIC (Klebsiella pneumoniae) | MIC (Vibrio harveyi) | MIC (Vibrio alginolyticus) | MIC (Vibrio aestuarianus) | MIC (Vibrio splendidus) | further results
1 | CC(C)C[C@H](NC(=O)CN(Cc1ccc2ccccc2c1)NC(=O)[C@H](C)NC(=O)[C@H](CCCCN)NC(=O)CNC(=O)[C@H](CO)NC(=O)[C@H](CC(C)C)NC(=O)[C@H](C)N)C(=O)N[C@@H](CCCNC(=N)N)C(=O)NN(CC(N)=O)Cc1ccc2ccccc2c1 (H-ALSGKA[X2]LR-X3) | 80 µg/mL (≈ 64.6 µM) | > 640 µg/mL | 160 µg/mL (≈ 129 µM) | 40 µg/mL (≈ 32.3 µM) | 160 µg/mL (≈ 129 µM) | 160 µg/mL (≈ 129 µM) | 320 µg/mL (≈ 258 µM) | > 640 µg/mL | 640 µg/mL (≈ 517 µM) | > 640 µg/mL | 80 µg/mL (≈ 64.6 µM) | 640 µg/mL (≈ 517 µM) | viability at 36 h, 640 ug/ml [1]: 47%
2 | CC(C)C[C@H](NC(=O)CN(Cc1ccc2ccccc2c1)NC(=O)[C@H](C)NC(=O)[C@H](CCCCN)NC(=O)CNC(=O)[C@H](CO)NC(=O)[C@H](CC(C)C)NC(=O)[C@H](C)N)C(=O)N[C@@H](CCCNC(=N)N)C(=O)N[C@@H](Cc1ccccc1)C(N)=O (H-ALSGKA[X2]LRF-NH2) | 80 µg/mL (≈ 68.2 µM) | > 640 µg/mL | 80 µg/mL (≈ 68.2 µM) | 80 µg/mL (≈ 68.2 µM) | 320 µg/mL (≈ 273 µM) | 80 µg/mL (≈ 68.2 µM) | 160 µg/mL (≈ 136 µM) | inactive | 40 µg/mL (≈ 34.1 µM) | 80 µg/mL (≈ 68.2 µM) | 40 µg/mL (≈ 34.1 µM) | 20 µg/mL (≈ 17 µM) | hemolysis [2]: 5%
3 | CC(C)C[C@H](NC(=O)CN(Cc1cccc2ccccc12)NC(=O)[C@H](C)NC(=O)[C@H](CCCCN)NC(=O)CNC(=O)[C@H](CO)NC(=O)[C@H](CC(C)C)NC(=O)[C@H](C)N)C(=O)N[C@@H](CCCNC(=N)N)C(=O)NN(CC(N)=O)Cc1cccc2ccccc12 (H-ALSGKA[azaβ3(1Nal)]LR-X1) | 20 µg/mL (≈ 16.1 µM) | > 640 µg/mL | 80 µg/mL (≈ 64.6 µM) | 20 µg/mL (≈ 16.1 µM) | 40 µg/mL (≈ 32.3 µM) | 80 µg/mL (≈ 64.6 µM) | 160 µg/mL (≈ 129 µM) | inactive | 640 µg/mL (≈ 517 µM) | > 640 µg/mL | 80 µg/mL (≈ 64.6 µM) | 320 µg/mL (≈ 258 µM) | Activity (CHO-K1 [3]): Toxic; HC50 [4]: 200 µg/mL; Ratio [5]: 10; Activity (CHO-K1 [6]): Non-toxic; viability at 36 h, 160 ug/ml [7]: 78%; Ratio [8]: 8; Ratio [9]: 8; Ratio [10]: 32
4 | CC(C)C[C@H](NC(=O)[C@H](C)N)C(=O)N[C@@H](CO)C(=O)NCC(=O)NN(CCCCN)CC(=O)N[C@@H](C)C(=O)N[C@@H](Cc1ccccc1)C(=O)N[C@@H](CC(C)C)C(=O)N[C@@H](CCCNC(=N)N)C(=O)N[C@@H](Cc1ccccc1)C(N)=O (H-ALSG[X4]AFLRF-NH2) | inactive | inactive | inactive | inactive | inactive |  | > 640 µg/mL | inactive | inactive | inactive | inactive | 320 µg/mL (≈ 285 µM) | MIC (Salmonella typhimurium; [11]): inactive
5 | CC1(C)S[C@@H]2[C@H](NC(=O)[C@H](N)c3ccccc3)C(=O)N2[C@H]1C(=O)O [AMPICILLIN] | 20 µg/mL (≈ 57.2 µM) | 5 µg/mL (≈ 14.3 µM) | 5 µg/mL (≈ 14.3 µM) | 5 µg/mL (≈ 14.3 µM) | 5 µg/mL (≈ 14.3 µM) | 5 µg/mL (≈ 14.3 µM) | 320 µg/mL (≈ 916 µM) | 5 µg/mL (≈ 14.3 µM) | > 320 µg/mL | > 320 µg/mL | 5 µg/mL (≈ 14.3 µM) | 10 µg/mL (≈ 28.6 µM) | 
6 | H-ALSGDAFLRF-NH2 | 640 µg/mL | inactive | inactive | inactive | 640 µg/mL |  | inactive | inactive | > 640 µg/mL | 320 µg/mL | 640 µg/mL | 320 µg/mL | MIC (Salmonella typhimurium; [11]): inactive
7 | H-ALSGKAFLRF-NH2 | 80 µg/mL | inactive | inactive | 320 µg/mL | 80 µg/mL | 320 µg/mL | 640 µg/mL | > 640 µg/mL | 320 µg/mL | 320 µg/mL | 80 µg/mL | 40 µg/mL | hemolysis [2]: < 1.5%; viability at 36 h, 640 ug/ml [1]: 87%
